In PMC9514665 (Neuropharmacology, 2021):
“And” between values parts separate entries of the source, which are not always exact repeats. Equal values may be shown once. Read-outs that look alike come from different tables or passages of the source. Marks after values point to notes of the source that are not given here.

Legend:
[1] = Oral bioavailability after subchronic oral administration; format: in vivo, mouse; details: sufficient plasma concentrations not achieved
[2] = Aqueous solubility; format: physicochemical
[3] = target: CB1 receptor; details: ref Laprairie et al., 2017; cited from earlier work
[4] = Pharmacokinetic analysis in mouse plasma and brain after i.p. injection; format: in vivo
[5] = format: in vivo, mouse; details: for Plasma Concentration: 30 min; for Plasma Concentration / concentration at 60 min: F1.Scn1a^+/− mice; for concentration at 60 min: both, F1.Scn1a+/−, mouse, in vivo, Plasma Concentration
[6] = system: F1.Scn1a^+/− mice; assay: Hyperthermia-induced seizures; format: in vivo, mouse
Method in brief: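 Male and female F1.Scn1a+/− mice at P14–16 received i.p. dosing (10 mL/kg; vehicle ethanol:Tween 80:saline 1:1:18). A rectal probe was inserted 15 min before the post-dose time point (30 or 60 min, set by PK), followed by 5-min acclimation. Core temperature was raised 0.5°C every 2 min until first clonic convulsion with loss of posture, or to 42.5°C with a 3-min hold. n = 17–22 per group; logrank Mantel-Cox.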

[7] = system: Genetic Absence Epilepsy Rats from Strasbourg (GAERS); details: ref Roebuck et al., 2021, cited from earlier work
[8] = system: wildtype mice; details: 10 mg/kg; ref Laprairie et al., 2019; cited from earlier work
[9] = system: F1.Scn1a^+/− mice; details: 2017, cited from earlier work
[10] = system: neuropathic pain model; details: combined with the MAGL inhibitor JZL184; ref Slivicki et al., 2018; cited from earlier work
[11] = system: CB1 receptor; details: repeated exposure to low doses, ref Ghosh et al., 2013, Kinsey et al.; cited from earlier work
[12] = system: anandamide (AEA); assay: Hippocampal anandamide concentrations after ABX-1431 treatment; format: in vivo, mouse; details: acute i.p. treatment; F1.Scn1a^+/− mice
Method in brief: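 Acute i.p. dosing of F1.Scn1a+/− mice in ethanol:Tween 80:saline (1:1:18), 10 mL/kg. Whole brains were taken 60 min post-dose after hyperthermia testing, by cervical dislocation without anaesthesia, and snap frozen. Hippocampi were Dounce-homogenised and spun at 20,000g for 30 min at 4°C. Supernatant underwent dichloromethane:methanol (2:1)/0.88% KCl liquid-liquid extraction on ice, avoiding plastics. Analysis was by UHPLC-triple quadrupole LC-MS/MS against external calibration curves. 2-AG: Brown-Forsythe ANOVA, Dunnett's T3. Anandamide: Kruskal-Wallis.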

[13] = system: CB1 receptor; assay: Hippocampal CB1 receptor expression by immunoblotting after subchronic treatment; format: in vivo, mouse; details: subchronic 350 mg ABX-1431/kg chow; F1.Scn1a^+/− mice; p = 0.0077
Method in brief: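 Hippocampi from F1.Scn1a+/− mice, untreated or fed 350 mg/kg chow, were Dounce-homogenised in buffered 0.32 M sucrose. Membranes were isolated by sequential 2,000g and 20,000g spins at 4°C and protein quantified by Bradford. Membrane protein (20 μg) was run on 10% SDS-PAGE and transferred to PVDF. Rabbit anti-CB1 was detected with fluorescent secondaries (1:20,000). Densitometry was normalised to β-tubulin; Student's t-test.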

[14] = system: 2-arachidonoylglycerol (2-AG); assay: Hippocampal 2-AG concentrations after ABX-1431 treatment; format: in vivo, mouse; details: F1.Scn1a^+/− mice
[15] = system: F1.Scn1a^+/− mice; assay: Spontaneous seizures and survival; format: in vivo, mouse; details: 350 mg ABX-1431/kg chow
Method in brief: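 Male and female F1.Scn1a+/− mice had one hyperthermia-induced seizure at P18, then were randomised to untreated or 350 mg/kg medicated chow made from irradiated powdered diet. Continuous 60-h video recording was used to count and score spontaneous GTCS. Treatment continued to P30 for survival. Fisher's exact test covered seizure-free and hindlimb-extension proportions, Mann-Whitney covered frequency, and logrank covered survival.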

[16] = format: in vivo, mouse; details: 350 mg/kg chow, subchronic oral
[17] = brain, wildtype mice, 5 mg/kg i.p.
[18] = brain, wildtype mice, 5 mg/kg i.p., converted from ng/mg brain assuming density of 1 g/mL
[19] = plasma, wildtype mice, 5 mg/kg i.p.

For O=[N+]([O-])C[C@@H](c1ccccc1)c1c(-c2ccccc2)[nH]c2ccccc12 [GAT229], which oral bioavailability [1] is on record?
The oral bioavailability was “poor”.

And the aqueous solubility [2]?
The aqueous solubility was “poor”.

And the EC50 [3]?
Its EC50 is about 295 nM.

What about the t1/2 [4, 17] of the same compound?
Its t1/2 is 53 min.

And the tmax [4, 17]?
The tmax was 30 ng/mL.

What about the AUC [4, 18] of the same compound?
Its AUC is 85 ^* μg min/mL.

What about the Cmax [4, 18] of the same compound?
The Cmax was 888 ± 90 ng/mL.

And the AUC [4, 19]?
The AUC was 74 µg·min/mL.

What about the Cmax [4, 19] of the same compound?
The Cmax was 858 ± 167 ng/mL.

What about the t1/2 [4, 19] of the same compound?
The t1/2 was 45 min.

What about the tmax [4, 19] of the same compound?
Its tmax is 30 ng/mL.

What about the brain-plasma ([4]; wildtype mice, 5 mg/kg i.p.) of the same compound?
The brain-plasma was 110%.

And the brain-plasma ratio ([4]; wildtype mice, 5 mg/kg i.p.)?
The brain-plasma ratio was 1.1.

And the “Plasma Concentration” value ([5]; 10 mg/kg i.p.)?
The value was 900 ± 100 ng/mL.

And the “Plasma Concentration” value ([5]; 30 mg/kg i.p. (suspension))?
Its value is 2600 ± 500 ng/mL.

And the “Plasma Concentration” value ([5]; 100 mg/kg i.p. (suspension))?
The value was 3200 ± 200 ng/mL.

And the “Plasma concentrations in experimental animals” value ([5]; 30 and 100 mg/kg doses)?
Its value is 7.6–9.3 μM and 2.6–3.2 μg/mL.

And the “Plasma Concentration of GAT229” value ([5]; co-treatment GAT229 + ABX-1431 (30 mg/kg + 10 mg/kg))?
Its value is 2300 ± 300 ng/mL.

What about the “temperature threshold for thermally-induced seizures (GTCS)” value (shortened to “temperature threshold”) ([6]; 30 mg/kg i.p., vehicle 41.1 ± 0.1°C, p = 0.0152) of the same compound?
The value was 41.7 ± 0.2 °C.

What about the “temperature threshold” value ([6]; 100 mg/kg i.p., vehicle 41.1 ± 0.1°C, p = 0.0059) of the same compound?
Its value is 41.8 ± 0.1 °C.

And the “association with sedation or catalepsy” value ([7]; GAERs model)?
The value was “not associated”.

And the “effect against absence seizures” value [7]?
Its value is “anticonvulsant effects”.

And the “effect on locomotor activity” value [8]?
Its value is “reduced”.

With CN1C(=O)CC(=O)N(c2ccccc2)c2cc(Cl)ccc21 [clobazam] as the compound, how does the “effective dose in this model” value ([9]; ref Anderson et al., 2019a, Hawkins et al.) read?
Its value is 1 mg/kg.

For O=[N+]([O-])CC(c1ccccc1)c1c(-c2ccccc2)[nH]c2ccccc12 (stereo not shown) [GAT211], which antinociceptive effect [10] is on record?
Its antinociceptive effect is “synergistic”.

For O=C(Oc1ccc([N+](=O)[O-])cc1)N1CCC(C(O)(c2ccc3c(c2)OCO3)c2ccc3c(c2)OCO3)CC1 [JZL184], which “CB1 receptor downregulation and desensitization” value [11] is on record?
Its value is “does not occur”.

For O=C(OC(C(F)(F)F)C(F)(F)F)N1CCN(Cc2ccc(C(F)(F)F)cc2N2CCCC2)CC1 [ABX-1431], which “effect on hippocampal anandamide concentrations” value [12] is on record?
The value was “not affected”.

What about the “effect on hippocampal CB1 receptor expression” value [13] of the same compound?
Its value is “significantly lowered”.

And the AUC ([4]; mouse, in vivo, ip, 5 mg/kg)?
Its AUC is 29 µg·min/mL.

What about the Cmax ([4]; mouse, in vivo, ip, 5 mg/kg) of the same compound?
Its Cmax is 317 ± 40 ng/mL.

And the “brain half-life (in words)” value ([4]; mouse, in vivo, ip, 5 mg/kg)?
Its value is “prolonged”.

And the half-life ([4]; mouse, in vivo, ip, 5 mg/kg)?
The half-life was 47 min.

And the Cmax ([4]; mouse, in vivo, ip, 5 mg/kg, Cmax)?
Its Cmax is 468 ± 40 ng/mL.

And the concentration at 60 min ([5]; 3 mg/kg i.p.)?
Its concentration at 60 min is 198 ± 31 ng/mL.

And the concentration at 60 min ([5]; 10 mg/kg i.p.)?
Its concentration at 60 min is 373 ± 53 ng/mL.

What about the concentration at 60 min ([5]; 30 mg/kg i.p.) of the same compound?
Its concentration at 60 min is 883 ± 114 ng/mL.

What about the “hippocampal 2-AG concentrations relative to vehicle-treated mice” value ([14]; acute 10 mg/kg i.p.) of the same compound?
Its value is 8 fold.

What about the “hippocampal 2-AG concentrations increase” value ([14]; acute 30 mg/kg i.p.) of the same compound?
Its value is 13 fold.

What about the “hippocampal 2-AG concentrations increase” value ([14]; subchronic oral (350 mg/kg chow)) of the same compound?
Its value is 15 fold.

And the “temperature threshold” value ([6]; 10 mg/kg i.p., vehicle 40.6 ± 0.1°C, p = 0.0008)?
Its value is 41.3 ± 0.2 °C.

And the “survival compared with untreated controls” value ([15]; P18 to P30, p = 0.6803)?
Its value is “not different”.

And the “effect on spontaneous seizure (GTCS) frequency” value ([15]; 60-h recording, vs untreated, p = 0.0064)?
The value was “significantly increase”.

What about the “proportion of seizures that progressed to full hindlimb extension” value ([15]; 93/272 seizures, untreated 45/83 (54%), p = 0.0011) of the same compound?
Its value is 34%.

And the “effect on proportion of mice that exhibited seizures” value ([15]; vs untreated, p = 0.6562)?
The value was “did not affect”.

What about the “Plasma Concentration” value [16] of the same compound?
The value was 170 to 394 ng/mL.

Which “effective dose in this model” value ([9]; ref Anderson et al., 2020, 2019a, Kaplan et al.) does the source give for C=C(C)[C@@H]1CCC(C)=C[C@H]1c1c(O)cc(CCCCC)cc1O [CBD, cannabidiol] here?
The value was 100 mg/kg.
